Source: ChEMBL document CHEMBL1177688, “Synthesis of novel pyrazolic analogues of chalcones and their 3-aryl-4-(3-aryl-4,5-dihydro-1H-pyrazol-5-yl)-1-phenyl-1H-pyrazole derivatives as potential antitumor agents” (2010)

Tests used:
Format in all cases: functional
SR = test: Antiproliferative activity against human SR cells after 48 hrs by SRB assay
Outline: (§1)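 NCI 60-cell-line human tumour panel, secondary five-dose screen. Compounds tested at 100, 10, 1.0, 0.1 and 0.01 µM with 48 h continuous exposure. Cell growth was estimated by sulforhodamine B protein staining. GI50 is the concentration giving a 50% reduction in net protein increase relative to untreated control cells over the incubation. TGI and LC50 were also derived.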

EKVX = test: Antiproliferative activity against human EKVX cells after 48 hrs by SRB assay; conditions: for CC50: read-out: LC50 (the source's name); outline: as §1
NCI-H226 = test: Antiproliferative activity against human NCI-H226 cells after 48 hrs by SRB assay; conditions: NCI-H226, 48 h; for CC50: read-out: LC50 (the source's name); outline: as §1
NCI-H23 = test: Antiproliferative activity against human NCI-H23 cells after 48 hrs by SRB assay; conditions: NCI-H23, 48 h
Outline: (§2)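 NCI 60-cell human tumour line panel. Continuous 48 h drug exposure at five concentrations (100, 10, 1.0, 0.1, 0.01 µM). Cell growth estimated by sulforhodamine B protein staining. GI50 = concentration giving 50% reduction in net protein increase versus control cells over the incubation. LC50 = molar concentration killing 50% of cells.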

NCI-H460 = test: Antiproliferative activity against human NCI-H460 cells after 48 hrs by SRB assay; conditions: NCI-H460, 48 h; outline: as §1
NCI-H522 = test: Antiproliferative activity against human NCI-H522 cells after 48 hrs by SRB assay; conditions: NCI-H522, 48 h; outline: as §1
HOP-92 = test: Antiproliferative activity against human HOP92 cells after 48 hrs by SRB assay; conditions: HOP-92, 48 h; outline: as §1
NCI-H322M = test: Antiproliferative activity against human NCI-H322M cells after 48 hrs by SRB assay; conditions: read-out: LC50 (the source's name); outline: as §1
A549 = test: Antiproliferative activity against human A549 cells after 48 hrs by SRB assay; conditions: A549, 48 h, read-out: LC50 (the source's name); outline: as §1
COLO 205 = test: Antiproliferative activity against human COLO205 cells after 48 hrs by SRB assay; conditions: COLO 205, 48 h; outline: as §2
HCT-116 = test: Antiproliferative activity against human HCT116 cells after 48 hrs by SRB assay; conditions: HCT-116, 48 h; outline: as §2
HCT-15 = test: Antiproliferative activity against human HCT15 cells after 48 hrs by SRB assay; conditions: HCT-15, 48 h; for CC50: read-out: LC50 (the source's name); outline: as §1
HT-29 = test: Antiproliferative activity against human HT-29 cells after 48 hrs by SRB assay; conditions: HT-29, 48 h, read-out: LC50 (the source's name); outline: as §1
SF-295 = test: Antiproliferative activity against human SF295 cells after 48 hrs by SRB assay; conditions: SF-295, 48 h; for CC50: read-out: LC50 (the source's name); outline: as §1
SF-539 = test: Antiproliferative activity against human SF539 cells after 48 hrs by SRB assay; conditions: SF-539, 48 h; outline: as §2
U-251 = test: Antiproliferative activity against human U251 cells after 48 hrs by SRB assay; conditions: U-251, 48 h; outline: as §2
SF-268 = test: Antiproliferative activity against human SF268 cells after 48 hrs by SRB assay; conditions: SF-268, 48 h; outline: as §1
SNB-19 = test: Antiproliferative activity against human SNB19 cells after 48 hrs by SRB assay; conditions: SNB-19, 48 h; for CC50: read-out: LC50 (the source's name); outline: as §1
SNB-75 = test: Antiproliferative activity against human SNB75 cells after 48 hrs by SRB assay; conditions: SNB-75, 48 h; outline: as §1
LOX IMVI = test: Antiproliferative activity against human LOXIMVI cells after 48 hrs by SRB assay; outline: as §1
Malme-3M = test: Antiproliferative activity against human MALME-3M cells after 48 hrs by SRB assay; conditions: for CC50: read-out: LC50 (the source's name); outline: as §1
MDA-MB-435 = test: Antiproliferative activity against human MDA-MB-435 cells after 48 hrs by SRB assay; conditions: MDA-MB-435, 48 h, read-out: LC50 (the source's name); outline: as §1
UACC-257 = test: Antiproliferative activity against human UACC257 cells after 48 hrs by SRB assay; conditions: UACC-257, 48 h; outline: as §1
SK-MEL-2 = test: Antiproliferative activity against human SK-MEL-2 cells after 48 hrs by SRB assay; conditions: SK-MEL-2, 48 h; for CC50: read-out: LC50 (the source's name); outline: as §1
M14 = test: Antiproliferative activity against human M14 cells after 48 hrs by SRB assay; conditions: M14, 48 h, read-out: LC50 (the source's name); outline: as §1
SK-MEL-28 = test: Antiproliferative activity against human SK-MEL-28 cells after 48 hrs by SRB assay; conditions: SK-MEL-28, 48 h, read-out: LC50 (the source's name); outline: as §1
IGROV-1 = test: Antiproliferative activity against human IGROV1 cells after 48 hrs by SRB assay; conditions: IGROV-1, 48 h; for CC50: read-out: LC50 (the source's name); outline: as §1
NCI/ADR-RES = test: Antiproliferative activity against human NCI/ADR-RES cells after 48 hrs by SRB assay; outline: as §2
OVCAR-8 = test: Antiproliferative activity against human OVCAR8 cells after 48 hrs by SRB assay; conditions: OVCAR-8, 48 h; for CC50: read-out: LC50 (the source's name); outline: as §1
SK-OV-3 = test: Antiproliferative activity against human SKOV3 cells after 48 hrs by SRB assay; conditions: SK-OV-3, 48 h; for CC50: read-out: LC50 (the source's name); outline: as §1
A498 = test: Antiproliferative activity against human A498 cells after 48 hrs by SRB assay; conditions: A498, 48 h; for CC50: read-out: LC50 (the source's name); outline: as §1
CAKI-1 = test: Antiproliferative activity against human Caki1 cells after 48 hrs by SRB assay; conditions: CAKI-1, 48 h; outline: as §2
RXF 393 = test: Antiproliferative activity against human RXF393 cells after 48 hrs by SRB assay; conditions: RXF 393, 48 h; outline: as §2
SN12C = test: Antiproliferative activity against human SN12C cells after 48 hrs by SRB assay; conditions: read-out: LC50 (the source's name); outline: as §1
UO-31 = test: Antiproliferative activity against human UO31 cells after 48 hrs by SRB assay; conditions: UO-31, 48 h; for CC50: read-out: LC50 (the source's name); outline: as §1
MCF7 = test: Antiproliferative activity against human MCF7 cells after 48 hrs by SRB assay; conditions: MCF7, 48 h, read-out: LC50 (the source's name); outline: as §1
BT-549 = test: Antiproliferative activity against human BT549 cells after 48 hrs by SRB assay; conditions: BT-549, 48 h; for CC50: read-out: LC50 (the source's name); outline: as §1
T47D = test: Antiproliferative activity against human T47D cells after 48 hrs by SRB assay; outline: as §2
MDA-MB-468 = test: Antiproliferative activity against human MDA-MB-468 cells after 48 hrs by SRB assay; conditions: MDA-MB-468, 48 h; for CC50: read-out: LC50 (the source's name); outline: as §1
[1] = read-out: LC50 (the source's name)

## COc1ccc(C2=NN(C(C)=O)C(c3cn(-c4ccccc4)nc3-c3ccc(Cl)cc3)C2)cc1 (stereo unspecified)
SR
  GI50: 1.57 µM
EKVX
  CC50: > 100 µM
NCI-H226
  CC50: > 100 µM
NCI-H23
  GI50: 1.77 µM
NCI-H460
  GI50: 1.98 µM
NCI-H522
  GI50: 2.2 µM
  LC50 (concentration killing 50% of tumour cells): > 100 µM
HOP-92
  GI50: 0.04 µM
NCI-H322M
  CC50: > 100 µM
A549
  CC50: > 100 µM
COLO 205
  GI50: 2.16 µM
HCT-116
  GI50: 1.94 µM
HCT-15
  GI50: 3.09 µM
  CC50: > 100 µM
HT-29
  CC50: > 100 µM
SF-295
  GI50: 2.48 µM
  CC50: > 100 µM
SF-539
  GI50: 1.87 µM
U-251
  GI50: 1.71 µM
SF-268
  GI50: 4.55 µM
  LC50: > 100 µM
SNB-19
  CC50: > 100 µM
SNB-75
  GI50: 2.76 µM
  LC50 (50% lethal concentration): > 100 µM
LOX IMVI
  GI50: 1.66 µM
Malme-3M
  CC50: > 100 µM
MDA-MB-435
  CC50: > 100 µM
UACC-257
  GI50: > 100 µM
  LC50 (concentration killing 50% of cells): > 100 µM
SK-MEL-2
  CC50: > 100 µM
M14
  CC50: > 100 µM
SK-MEL-28
  CC50: > 100 µM
IGROV-1
  CC50: > 100 µM
NCI/ADR-RES
  GI50: 1.8 µM
OVCAR-8
  CC50: > 100 µM
SK-OV-3
  GI50: 2.14 µM
  CC50: > 100 µM
A498
  CC50: > 100 µM
CAKI-1
  GI50: 1.96 µM
RXF 393
  GI50: 1.82 µM
SN12C
  CC50: > 100 µM
UO-31
  CC50: > 100 µM
MCF7
  CC50: > 100 µM
BT-549
  CC50: > 100 µM
T47D
  GI50: 1.9 µM
MDA-MB-468
  CC50: > 100 µM

## O=C(/C=C/c1cn(-c2ccccc2)nc1-c1ccc([N+](=O)[O-])cc1)c1ccc(Cl)cc1
SR
  GI50: 2.76 µM
  LC50 (50% net cell kill): > 100 µM
EKVX
  GI50: 4.97 µM
  CC50: > 100 µM
NCI-H226
  GI50: 3.77 µM
  CC50: > 100 µM
NCI-H23
  GI50: 4.99 µM
NCI-H23; [1]
  CC50: > 100 µM
NCI-H460; [1]
  CC50: > 100 µM
NCI-H522
  GI50: 6.41 µM
  LC50 (concentration killing 50% of tumour cells): > 100 µM
HOP-92; [1]
  CC50: > 100 µM
NCI-H322M
  CC50: > 100 µM
A549
  CC50: > 100 µM
COLO 205
  GI50: 2.09 µM
HCT-116
  GI50: 2.75 µM
HCT-116; [1]
  CC50: > 100 µM
HCT-15
  CC50: > 100 µM
HT-29
  CC50: > 100 µM
SF-295
  GI50: 2.32 µM
  CC50: 74.1 µM
SF-539
  GI50: 3.95 µM
SF-539; [1]
  CC50: > 100 µM
U-251
  GI50: 2.09 µM
U-251; [1]
  CC50: > 100 µM
SF-268
  GI50: 3.12 µM
  LC50: > 100 µM
SNB-19
  GI50: 4.9 µM
  CC50: > 100 µM
SNB-75
  GI50: 1.55 µM
  LC50 (50% lethal concentration): 24 µM
LOX IMVI; [1]
  CC50: > 100 µM
Malme-3M
  GI50: 2.44 µM
  CC50: > 100 µM
MDA-MB-435
  CC50: > 100 µM
UACC-257
  GI50: > 100 µM
  LC50 (concentration killing 50% of cells): > 100 µM
SK-MEL-2
  GI50: 6.99 µM
  CC50: 57.9 µM
M14
  CC50: > 100 µM
SK-MEL-28
  CC50: > 100 µM
IGROV-1
  GI50: 3.54 µM
  CC50: > 100 µM
NCI/ADR-RES
  GI50: 4.64 µM
NCI/ADR-RES; [1]
  CC50: > 100 µM
OVCAR-8
  GI50: 6.32 µM
  CC50: > 100 µM
SK-OV-3
  GI50: 12.5 µM
  CC50: > 100 µM
A498
  GI50: 3.14 µM
  CC50: > 100 µM
CAKI-1
  GI50: 4.56 µM
CAKI-1; [1]
  CC50: > 100 µM
RXF 393
  GI50: 2.08 µM
RXF 393; [1]
  CC50: 9.87 µM
SN12C
  CC50: > 100 µM
UO-31
  GI50: 0.1 µM
  CC50: > 100 µM
MCF7
  CC50: > 100 µM
BT-549
  GI50: 2.25 µM
  CC50: > 100 µM
T47D
  GI50: 1.12 µM
T47D; [1]
  CC50: > 100 µM
MDA-MB-468
  GI50: 2.91 µM
  CC50: > 100 µM
